Consider 8 compounds from ChEMBL document CHEMBL4033793, “Potent and Selective Inhibitors of Human Sirtuin 5” (J Med Chem, 2018).

Assay [1] addresses T1, NAD-dependent protein deacylase sirtuin-5, mitochondrial (Homo sapiens, UniProt Q9NXA8). The assay is described as follows: Inhibition of recombinant human N-terminal His-tagged SIRT5 (34 to 269 residues) expressed in Escherichia coli Transetta(DE3) cells using Benzyl Lys(Succinyl)-AMC substrate after 2 hrs by fluorescence assay.
Target sequence in this assay (Q9NXA8 whole entry, the tested form may be a part): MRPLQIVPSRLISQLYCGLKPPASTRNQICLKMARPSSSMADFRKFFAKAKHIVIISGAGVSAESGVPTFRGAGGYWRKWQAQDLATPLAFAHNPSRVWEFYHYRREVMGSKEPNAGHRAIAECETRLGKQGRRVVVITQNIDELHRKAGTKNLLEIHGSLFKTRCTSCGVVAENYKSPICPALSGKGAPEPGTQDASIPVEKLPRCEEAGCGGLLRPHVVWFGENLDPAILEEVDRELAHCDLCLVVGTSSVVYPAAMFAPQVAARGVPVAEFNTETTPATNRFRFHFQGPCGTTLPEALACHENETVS
Assay [2] has as its target T1, NAD-dependent protein deacylase sirtuin-5, mitochondrial. The assay is described as follows: Inhibition of SIRT5 (unknown origin) using GGQSLK[succ]FGKG as substrate after 30 mins.
Target sequence in this assay (Q9NXA8 whole entry, the tested form may be a part): as above
Assay [3] has the same target. The assay is described as follows: Inhibition of human recombinant N-terminal Strep2-tagged SIRT5 expressed in Escherichia coli BL21 (DE3) using Abz-GVLK(glutaryl)AY(NO2)GV-NH2 as substrate in presence of NAD+ by fluorescence assay.
Target sequence in this assay (Q9NXA8 whole entry, the tested form may be a part): as above
In assay [4] the target is T2, NAD-dependent protein deacetylase sirtuin-1 (Homo sapiens) (UniProt Q96EB6).
T2 sequence (whole entry): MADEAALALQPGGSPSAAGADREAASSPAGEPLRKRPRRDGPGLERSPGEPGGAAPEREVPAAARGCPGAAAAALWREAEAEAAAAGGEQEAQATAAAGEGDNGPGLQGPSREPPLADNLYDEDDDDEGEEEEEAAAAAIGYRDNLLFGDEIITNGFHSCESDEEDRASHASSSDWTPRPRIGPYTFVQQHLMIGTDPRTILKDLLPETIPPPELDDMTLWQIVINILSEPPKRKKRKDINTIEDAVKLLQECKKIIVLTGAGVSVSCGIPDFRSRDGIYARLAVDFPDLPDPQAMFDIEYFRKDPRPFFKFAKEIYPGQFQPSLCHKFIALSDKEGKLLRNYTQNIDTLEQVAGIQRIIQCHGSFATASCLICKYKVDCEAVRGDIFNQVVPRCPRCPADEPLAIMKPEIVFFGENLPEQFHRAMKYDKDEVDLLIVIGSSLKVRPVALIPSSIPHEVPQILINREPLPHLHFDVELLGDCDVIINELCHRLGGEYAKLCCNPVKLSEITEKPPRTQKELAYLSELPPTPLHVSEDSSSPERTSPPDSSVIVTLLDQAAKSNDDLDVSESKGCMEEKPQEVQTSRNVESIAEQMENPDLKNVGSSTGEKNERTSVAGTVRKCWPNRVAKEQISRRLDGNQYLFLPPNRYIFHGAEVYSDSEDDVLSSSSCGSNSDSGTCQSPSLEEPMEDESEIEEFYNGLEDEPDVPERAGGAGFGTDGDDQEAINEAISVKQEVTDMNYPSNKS
Briefly: Inhibition of SIRT1 (unknown origin) up to 50 uM using Bz-GVLK(acetyl)EYGV-NH2 as substrate after 8 mins by HPLC analysis. The essentials: (§1)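 HPLC activity assay at 37°C with 0 or 50 µM inhibitor, 500 µM NAD+, 5% DMSO, 0.1 µM enzyme and 50 µM substrate, in 20 mM Tris, 150 mM NaCl, 5 mM MgCl2, pH 7.8. Incubation 8 min for SIRT1-3 and 6 min for SIRT6. Stopped with TFA-water (1:9), then analysed by reversed-phase HPLC with detection at 260 nm.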

Assay [5] addresses T1, NAD-dependent protein deacylase sirtuin-5, mitochondrial. The assay is described as follows: Binding affinity to human N-terminal biotinylated SIRT5 by surface plasmon resonance spectroscopy. The essentials: (§2)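 Surface plasmon resonance: N-terminally biotinylated Sirt5 (biotinylated via Trypsiligase) immobilized on a streptavidin-coated sensor chip at about 1800 RU. Biotinylated ligand injected at 50 nM in PBS (4 mM KH2PO4, 16 mM Na2HPO4, 115 mM NaCl, pH 7.4). Kinetic constants and affinity obtained by fitting to a 1:1 Langmuir binding model.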
A general note: Surface plasmon resonance follows binding to a sensor surface in real time, without labels.
Target sequence in this assay (Q9NXA8 whole entry, the tested form may be a part): as the sequence (Q9NXA8 whole entry, the tested form may be a part) above

For assay [6], the target named is NAD-dependent protein deacylase sirtuin-6 (Homo sapiens) (UniProt Q8N6T7). Briefly: Inhibition of SIRT6 (unknown origin) up to 50 uM using Ac-EALPKK(myristoyl)TGGNH2 as substrate after 6 mins by HPLC analysis. In outline: as §1
Assay [7] concerns the target T3, NAD-dependent protein deacetylase sirtuin-2 (Homo sapiens) (UniProt Q8IXJ6).
T3 sequence (whole entry): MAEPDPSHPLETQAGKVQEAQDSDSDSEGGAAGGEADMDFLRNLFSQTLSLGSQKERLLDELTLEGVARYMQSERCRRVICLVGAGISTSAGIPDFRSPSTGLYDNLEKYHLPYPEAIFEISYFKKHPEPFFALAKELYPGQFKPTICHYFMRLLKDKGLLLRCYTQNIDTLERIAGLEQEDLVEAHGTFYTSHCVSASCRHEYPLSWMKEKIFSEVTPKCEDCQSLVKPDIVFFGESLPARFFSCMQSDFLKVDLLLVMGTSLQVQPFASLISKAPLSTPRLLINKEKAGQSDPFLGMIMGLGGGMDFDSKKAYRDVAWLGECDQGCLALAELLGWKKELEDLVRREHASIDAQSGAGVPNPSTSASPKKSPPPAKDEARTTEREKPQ
Briefly: Inhibition of SIRT2 (unknown origin) up to 50 uM using Bz-GVLK(acetyl)EYGV-NH2 as substrate after 8 mins by HPLC analysis. In outline: as §1

For assay [8], the target named is T4, NAD-dependent protein deacetylase sirtuin-3, mitochondrial (Homo sapiens) (UniProt Q9NTG7).
T4 sequence (whole entry): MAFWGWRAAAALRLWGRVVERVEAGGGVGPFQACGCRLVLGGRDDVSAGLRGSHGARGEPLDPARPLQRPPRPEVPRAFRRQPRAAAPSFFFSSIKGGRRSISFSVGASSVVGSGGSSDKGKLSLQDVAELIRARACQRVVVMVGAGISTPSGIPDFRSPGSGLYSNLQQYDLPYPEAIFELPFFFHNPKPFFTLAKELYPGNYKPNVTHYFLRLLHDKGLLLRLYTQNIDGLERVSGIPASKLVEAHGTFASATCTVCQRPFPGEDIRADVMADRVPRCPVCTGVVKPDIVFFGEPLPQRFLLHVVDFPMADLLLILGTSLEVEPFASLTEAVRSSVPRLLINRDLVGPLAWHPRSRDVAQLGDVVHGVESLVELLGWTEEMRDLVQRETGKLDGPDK
Briefly: Inhibition of SIRT3 (unknown origin) up to 50 uM using Bz-GVLK(acetyl)EYGV-NH2 as substrate after 8 mins by HPLC analysis. The essentials:
as §1

In assay [9] the target is T4, NAD-dependent protein deacetylase sirtuin-3, mitochondrial (Homo sapiens). Briefly: Binding affinity to human recombinant N-terminal strep2-tagged SIRT3 (114 to 380 residues) expressed in Escherichia coli BL21 (DE3) at 100 uM by SDS-PAGE/LC-MS based pull down assay. In outline: (§3)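 Streptavidin agarose (0.5 ml bed volume) loaded with biotinylated inhibitor (100 µM in PBS) for 30 min, then washed with PBST. Bound protein eluted with 200 mM NaOH; eluates analysed by SDS-PAGE and LC-MS.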

Assay [10] deals with T3, NAD-dependent protein deacetylase sirtuin-2 (Homo sapiens). Briefly: Binding affinity to human recombinant N-terminal strep2-tagged SIRT2 (43 to 356 residues) expressed in Escherichia coli BL21 (DE3) at 100 uM by SDS-PAGE/LC-MS based pull down assay. The essentials:
as §3

The target in assay [11] is T1, NAD-dependent protein deacylase sirtuin-5, mitochondrial. Briefly: Binding affinity to human N-terminal biotinylated SIRT5 assessed as dissociation rate constant by surface plasmon resonance spectroscopy. In outline: as §2
Target sequence in this assay (Q9NXA8 37-310 limits assumed): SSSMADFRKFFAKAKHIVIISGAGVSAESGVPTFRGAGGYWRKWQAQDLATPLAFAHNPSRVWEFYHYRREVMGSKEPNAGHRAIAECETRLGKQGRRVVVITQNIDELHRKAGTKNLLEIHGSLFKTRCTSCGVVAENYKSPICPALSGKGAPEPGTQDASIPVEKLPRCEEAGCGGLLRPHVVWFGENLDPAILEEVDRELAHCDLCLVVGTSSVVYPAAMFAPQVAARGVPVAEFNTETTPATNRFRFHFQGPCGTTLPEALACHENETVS
The target is the same in assay [12]. Briefly: Binding affinity to human recombinant N-terminal strep2-tagged SIRT5 expressed in Escherichia coli BL21 (DE3) at 100 uM by SDS-PAGE/LC-MS based pull down assay. In outline: as §3
Target sequence in this assay (Q9NXA8 37-310 limits assumed): as above
The target is the same in assay [13]. Briefly: Competitive inhibition of human recombinant N-terminal Strep2-tagged SIRT5 expressed in Escherichia coli BL21 (DE3) using Abz-GVLK(glutaryl)AY(NO2)GV-NH2 as substrate in presence of NAD+ by fluorescence assay. The essentials:
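Continuous trypsin-coupled fluorescence assay at 37°C: 10 nM SIRT5, 500 µM NAD+, 500 nM trypsin, 5% DMSO, 0.025-5 µM substrate, 0.01-20 µM inhibitor. Buffer: 20 mM Tris, 150 mM NaCl, 5 mM MgCl2, pH 7.8. Excitation 320 nm, emission 420 nm. Measured in duplicate; IC50 determined at 0.03 µM substrate by log(inhibitor) vs normalized response fit.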
Target sequence in this assay (Q9NXA8 whole entry, the tested form may be a part): as the sequence (Q9NXA8 whole entry, the tested form may be a part) above

Assay [14] has the same target. The assay is described as follows: Inhibition of human SIRT5.
Target sequence in this assay (Q9NXA8 whole entry, the tested form may be a part): as above

The structures appear in SMILES notation. pIC50, pKd, pKi: −log10 of the molar value. Activity calls are given as the source filed them. No cut-off for these calls is given here. Starred links: 1 amine or outer side, 2 acyl side, 3 side chain; linkers in the order of their positions; H or OH if unused. Positions of bridges follow the written chain, without caps; N, C: chain ends. Non-standard residues stand in square brackets, D forms with d. Residues, ends and D or L forms follow the SMILES beside them. *: point of attachment. X2 = O=C(CCCC[C@@H]1SC[C@@H]2NC(=O)N[C@@H]21)NCCCOCCOCCOCCCN*; X67 = O=C(O)CCNC(=S)NCCCC[C@H](N[*:1])C(=O)[*:2]; X71 = O=C(O)[C@@H](CC(=O)*)SCc1cccc(C(F)(F)F)c1; X64 = O=C(O)[C@H](CC(=O)*)Sc1c(Cl)cccc1Cl; X1 = O=C(O)[C@H](CC(=O)*)Sc1ccc2ccccc2c1; Suberoyl = O=C(CCCCCCC(=O)[*:2])[*:1]; X9 = O=C(O)C(CC(=O)*)Sc1ccc2ccccc2c1; β3hR = N=C(N)NCCC[C@H](N)CC(=O)O; Suc = O=C(CCC(=O)[*:2])[*:1]; Bz = O=C(c1ccccc1)*

The pIC50 is the IC50 on a negative log10 scale, so that one unit is a factor of ten. What is called pKd is −log10 of the Kd, conventionally taken in molar units. One may read the koff as the first-order rate constant of dissociation. The term pKi denotes the Ki on a negative log10 scale, so that one unit is a factor of ten.

Sequence of NAD-dependent protein deacylase sirtuin-6 (Homo sapiens) (Q8N6T7 whole entry): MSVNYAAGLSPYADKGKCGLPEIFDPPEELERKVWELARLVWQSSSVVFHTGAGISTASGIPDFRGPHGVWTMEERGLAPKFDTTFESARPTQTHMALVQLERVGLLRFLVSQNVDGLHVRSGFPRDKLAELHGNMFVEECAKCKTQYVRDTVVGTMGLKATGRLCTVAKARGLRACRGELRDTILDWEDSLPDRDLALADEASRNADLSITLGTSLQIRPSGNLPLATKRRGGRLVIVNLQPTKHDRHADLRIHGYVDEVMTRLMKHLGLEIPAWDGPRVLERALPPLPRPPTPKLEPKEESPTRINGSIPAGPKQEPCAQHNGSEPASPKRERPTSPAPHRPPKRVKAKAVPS

In the case of `N#C/C(=C\c1ccc(-c2ccc(C(=O)O)cc2)o1)C(=O)Nc1ccc(C#N)c(F)c1`, the pIC50 in assay [1] was 5.25.

With `O=C1c2c(O)cccc2Cc2cccc(O)c21` [ANTHRALIN], the values for the pIC50 in assay [2] and in assay [3] were 7.00 and 3.34, respectively.

Regarding `CC(C)C[C@H](NC(=O)[C@@H](NC(=O)CNC(=O)c1ccccc1)C(C)C)C(=O)N[C@@H](CCCCNC(=O)C[C@H](Sc1ccc2ccccc2c1)C(=O)O)C(=O)N[C@@H](CCC(=O)O)C(=O)N[C@@H](Cc1ccc(O)cc1)C(=O)NCC(=O)N[C@H](C(N)=O)C(C)C` (Bz-GVLK(X1)EYGV-NH2), the inhibition entry in assay [4], in assay [6], in [7] and in assay [8] was “inactive” each time. In [5], this compound had a pKd of 11.00. For the same compound, in assay [3], the pIC50 is 7.52.

In the case of `CC(C)C[C@H](NC(=O)[C@@H](NC(=O)CNC(=O)CCC(=O)NCCCOCCOCCOCCCNC(=O)CCCC[C@@H]1SC[C@@H]2NC(=O)N[C@@H]21)C(C)C)C(=O)N[C@@H](CCCCNC(=O)C[C@H](Sc1ccc2ccccc2c1)C(=O)O)C(=O)N[C@@H](CCC(=O)O)C(=O)N[C@@H](Cc1ccc(O)cc1)C(=O)NCC(=O)N[C@H](C(N)=O)C(C)C` ({X2-Suc}-GVLK(X1)EYGV-NH2), the outcome in assay [9] and in assay [10] was inactive. Also, the pKd in assay [5] was 9.92. Besides, the koff in [11] turned out to be 0.00015 s⁻¹. Besides, the negative-log IC50 (pIC50) in assay [3] is 7.72. For the same compound, the outcome in [12] was Active. Also, the pKi in assay [13] was 7.87.

For the compound `CC(C)C[C@H](NC(=O)[C@@H](NC(=O)CNC(=O)CCC(=O)NCCCOCCOCCOCCCNC(=O)CCCC[C@@H]1SC[C@@H]2NC(=O)N[C@@H]21)C(C)C)C(=O)N[C@@H](CCCCNC(=O)CC(Sc1ccc2ccccc2c1)C(=O)O)C(=O)N[C@@H](CCC(=O)O)C(=O)N[C@@H](Cc1ccc(O)cc1)C(=O)NCC(=O)N[C@H](C(N)=O)C(C)C` (stereo partly specified) ({X2-Suc}-GVLK(X9)EYGV-NH2), the pIC50 in assay [3] is 7.04. In addition, in assay [13], the pKi is 7.08.

Regarding `CC(=O)N[C@H]1CCCCNC(=O)CCCCCCC(=O)NCCCC[C@@H](C(=O)N[C@H](C(N)=O)[C@@H](C)O)NC(=O)[C@H](CCCCNC(=S)NCCC(=O)O)NC(=O)C[C@H](CCCNC(=N)N)NC1=O` (Ac-K[β3hR][X67]KT-NH2; linker 1-4 via Suberoyl), the negative logarithm of the IC50 (pIC50) in assay [14] is 5.12.

For the compound `CC(C)C[C@H](NC(=O)[C@@H](NC(=O)CNC(=O)c1ccccc1)C(C)C)C(=O)N[C@@H](CCCCNC(=O)C[C@@H](SCc1cccc(C(F)(F)F)c1)C(=O)O)C(=O)N[C@@H](CCC(=O)O)C(=O)N[C@@H](Cc1ccc(O)cc1)C(=O)NCC(=O)N[C@H](C(N)=O)C(C)C` (Bz-GVLK(X71)EYGV-NH2), in [3], the negative logarithm of the IC50 (pIC50) is 5.94.

Regarding `CC(C)C[C@H](NC(=O)[C@@H](NC(=O)CNC(=O)c1ccccc1)C(C)C)C(=O)N[C@@H](CCCCNC(=O)C[C@H](Sc1c(Cl)cccc1Cl)C(=O)O)C(=O)N[C@@H](CCC(=O)O)C(=O)N[C@@H](Cc1ccc(O)cc1)C(=O)NCC(=O)N[C@H](C(N)=O)C(C)C` (Bz-GVLK(X64)EYGV-NH2), the pIC50 in assay [3] is 6.24.
